Activity calls are given as the source filed them. The rule behind the calls is not given here.
Key:
Type in all cases: functional
COLO 205 = assay: Growth inhibition of human COLO205 cells at 10 uM after 48 hrs by SRB assay; details: COLO 205, 48 h, read-out: GI
In short: (§1)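 Cells grown in RPMI 1640 with 5% FBS and 2 mM L-glutamine, plated at 5000–40,000 cells/well by doubling time and preincubated 24 h (37 °C, 5% CO2); a time-zero plate is TCA-fixed. Single dose added, then 48 h incubation. Fixed with cold TCA, stained with 0.4% SRB, dye solubilized in 10 mM Tris base, absorbance at 515 nm; percent growth vs time-zero and untreated control.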

HOP-92 = assay: Growth inhibition of human HOP92 cells at 10 uM after 48 hrs by SRB assay; details: HOP-92, 48 h, read-out: GI; in short: as §1
MOLT-4 = assay: Growth inhibition of human MOLT4 cells at 10 uM after 48 hrs by SRB assay; in short: as §1
HL-60(TB) = assay: Growth inhibition of human HL-60(TB) cells at 10 uM after 48 hrs by SRB assay; details: HL-60, 48 h, read-out: GI
In short: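 Single-concentration pass across the 60-line panel in RPMI 1640 with 5% FBS. Cells preincubated 24 h, then exposed 48 h at 37 °C, 5% CO2. Read by SRB staining with absorbance at 515 nm. Percent growth is taken relative to time-zero and untreated controls and reported as percent growth inhibition (GI %).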

[1] = Cytotoxicity against human breast cancer cells after 48 hrs by SRB assay; details: Cancer cell lines
In short: (§2)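 Five-concentration screen (10-fold or ½-log serial dilutions) on the 60-line panel. Cells grown in RPMI 1640 with 5% FBS and 2 mM L-glutamine, plated at 5000–40,000/well by doubling time, preincubated 24 h at 37 °C, 5% CO2, then exposed 48 h. Time-zero plates TCA-fixed. SRB stain, Tris-solubilized, A515. GI50, TGI and LC50 derived from Tz, C and Ti.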

[2] = Cytotoxicity against human prostate cancer cells after 48 hrs by SRB assay; details: Cancer cell lines; in short: as §2
[3] = Cytotoxicity against human renal cancer cells after 48 hrs by SRB assay; details: Cancer cell lines; in short: as §2
[4] = Cytotoxicity against human melanoma cells after 48 hrs by SRB assay; details: Melanoma cell; in short: as §2
[5] = Cytotoxicity against human ovarian cancer cells after 48 hrs by SRB assay; details: Cancer cell lines; in short: as §2
[6] = Cytotoxicity against human CNS cancer cells after 48 hrs by SRB assay; details: Cancer cell lines; in short: as §2
[7] = Cytotoxicity against human colon cancer cells after 48 hrs by SRB assay; details: Cancer cell lines; in short: as §2
[8] = Cytotoxicity against human non-small cell lung cancer cells after 48 hrs by SRB assay; details: Cancer cell lines; in short: as §2
[9] = Cytotoxicity against human leukemia cells after 48 hrs by SRB assay; details: Leukemia cell; in short: as §2
MDA-MB-231 = assay: Growth inhibition of human MDA-MB-231 cells at 10 uM after 48 hrs by SRB assay; details: MDA-MB-231, 48 h, read-out: GI; in short: as §1
DU-145 = assay: Growth inhibition of human DU145 cells at 10 uM after 48 hrs by SRB assay; details: DU-145, 48 h, read-out: GI; in short: as §1
UO-31 = assay: Growth inhibition of human UO31 cells at 10 uM after 48 hrs by SRB assay; details: UO-31, 48 h, read-out: GI
In short: (§3)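 NCI 60-cell-line screen with a single 10 µM dose. Cells are grown in RPMI 1640 with 5% FBS and 2 mM L-glutamine, plated at 5000–40,000 cells/well according to doubling time, and preincubated 24 h at 37 °C, 5% CO2; time-zero plates are TCA-fixed at that point. Drug exposure is 48 h. Adherent cells are fixed with cold TCA, stained with 0.4% SRB in 1% acetic acid and read at 515 nm. Percent growth is calculated relative to time-zero and untreated controls and reported as GI%.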

ACHN = assay: Growth inhibition of human ACHN cells at 10 uM after 48 hrs by SRB assay; details: read-out: GI; in short: as §1
CAKI-1 = assay: Growth inhibition of human Caki1 cells at 10 uM after 48 hrs by SRB assay; details: CAKI-1, 48 h, read-out: GI; in short: as §1
786-0 = assay: Growth inhibition of human 786-0 cells at 10 uM after 48 hrs by SRB assay; details: 786-0, 48 h, read-out: GI; in short: as §1
[10] = Growth inhibition of human NCI-ADR-RES cells at 10 uM after 48 hrs by SRB assay; details: read-out: GI; in short: as §1
OVCAR-8 = assay: Growth inhibition of human OVCAR8 cells at 10 uM after 48 hrs by SRB assay; details: OVCAR-8, 48 h, read-out: GI; in short: as §1
IGROV-1 = assay: Growth inhibition of human IGROV1 cells at 10 uM after 48 hrs by SRB assay; details: IGROV-1, 48 h, read-out: GI; in short: as §1
UACC-257 = assay: Growth inhibition of human UACC257 cells at 10 uM after 48 hrs by SRB assay; details: UACC-257, 48 h, read-out: GI; in short: as §3
SK-MEL-28 = assay: Growth inhibition of human SK-MEL-28 cells at 10 uM after 48 hrs by SRB assay; details: SK-MEL-28, 48 h, read-out: GI; in short: as §1
SK-MEL-2 = assay: Growth inhibition of human SK-MEL-2 cells at 10 uM after 48 hrs by SRB assay; details: SK-MEL-2, 48 h, read-out: GI; in short: as §1
MDA-MB-435 = assay: Growth inhibition of human MDA-MB-435 cells at 10 uM after 48 hrs by SRB assay; details: MDA-MB-435, 48 h, read-out: GI; in short: as §1
M14 = assay: Growth inhibition of human M14 cells at 10 uM after 48 hrs by SRB assay; details: M14, 48 h, read-out: GI; in short: as §1
LOX IMVI = assay: Growth inhibition of human LOXIMVI cells at 10 uM after 48 hrs by SRB assay; details: read-out: GI; in short: as §1
SF-295 = assay: Growth inhibition of human SF295 cells at 10 uM after 48 hrs by SRB assay; details: SF-295, 48 h, read-out: GI; in short: as §1
SF-539 = assay: Growth inhibition of human SF539 cells at 10 uM after 48 hrs by SRB assay; details: SF-539, 48 h, read-out: GI; in short: as §1
SF-268 = assay: Growth inhibition of human SF268 cells at 10 uM after 48 hrs by SRB assay; details: SF-268, 48 h, read-out: GI; in short: as §1
HT-29 = assay: Growth inhibition of human HT-29 cells at 10 uM after 48 hrs by SRB assay; details: HT-29, 48 h, read-out: GI; in short: as §1
[11] = Growth inhibition of human EKVX cells at 10 uM after 48 hrs by SRB assay; details: read-out: GI; in short: as §1
[12] = read-out: LC50 (the source's name)

SMILES: Nc1ccc(Sc2ccc3c4c2cccc4c(=O)n2c4ccccc4nc32)cc1
- inhibition of growth at 10 µM (COLO 205): 49.2%
- inhibition of growth at 10 µM (HOP-92): 71.3%
- growth inhibition (GI) (MOLT-4): Active
- inhibition of growth at 10 µM (HL-60(TB)): 81.8%
- GI50 [1]: 5.2 µM
- TGI [1]: 46 µM
- CC50 [1, 12]: > 100 µM
- GI50 [2]: 3.23 µM
- TGI [2]: 17.9 µM
- GI50 [3]: 3.3 µM
- TGI [3]: 15.4 µM
- CC50 [3, 12]: 88.9 µM
- GI50 [4]: 6.93 µM
- LC50 [4]: 83.9 µM
- TGI [4]: 35.1 µM
- GI50 [5]: 6.97 µM
- TGI [5]: 37.4 µM
- CC50 [5, 12]: 97.9 µM
- GI50 [6]: 4.09 µM
- TGI [6]: 45.4 µM
- CC50 [6, 12]: 94 µM
- GI50 [7]: 6.58 µM
- TGI [7]: 60.8 µM
- CC50 [7, 12]: 98.8 µM
- GI50 [8]: 3.94 µM
- TGI [8]: 32.5 µM
- GI50 [9]: 2.9 µM
- TGI [9]: 44.5 µM
- CC50 [9, 12]: > 100 µM
- inhibition of growth at 10 µM (MDA-MB-231): 45.6%
- inhibition of growth at 10 µM (DU-145): 60.7%
- inhibition of growth at 10 µM (UO-31): 90.7%
- inhibition of growth at 10 µM (ACHN): 77.9%
- inhibition of growth at 10 µM (CAKI-1): 94.1%
- inhibition of growth at 10 µM (786-0): 62.7%
- inhibition of growth at 10 µM [10]: 43.4%
- inhibition of growth at 10 µM (OVCAR-8): 50%
- inhibition of growth at 10 µM (IGROV-1): 65.5%
- inhibition of growth at 10 µM (UACC-257): 29%
- inhibition of growth at 10 µM (SK-MEL-28): 26.3%
- inhibition of growth at 10 µM (SK-MEL-2): < 20%
- inhibition of growth at 10 µM (MDA-MB-435): < 20%
- inhibition of growth at 10 µM (M14): 54.6%
- inhibition of growth at 10 µM (LOX IMVI): 70.8%
- inhibition of growth at 10 µM (SF-295): 88%
- inhibition of growth at 10 µM (SF-539): 51.5%
- inhibition of growth at 10 µM (SF-268): 40.6%
- inhibition of growth at 10 µM (HT-29): 33.3%

SMILES: O=c1c2cccc3c(N4CCOCC4)ccc(c32)c2nc3ccccc3n12
- inhibition of growth at 10 µM (COLO 205): < 20%
- inhibition of growth at 10 µM (HOP-92): 40.8%
- inhibition of growth at 10 µM [11]: 61.7%
- inhibition of growth at 10 µM (MOLT-4; MOLT-4, 48 h, read-out: GI): < 20%
- inhibition of growth at 10 µM (HL-60(TB)): < 20%
- inhibition of growth at 10 µM (MDA-MB-231): < 20%
- inhibition of growth at 10 µM (DU-145): < 20%
- inhibition of growth at 10 µM (UO-31): 34.1%
- inhibition of growth at 10 µM (ACHN): < 20%
- inhibition of growth at 10 µM (CAKI-1): 30.4%
- inhibition of growth at 10 µM (786-0): < 20%
- inhibition of growth at 10 µM [10]: < 20%
- inhibition of growth at 10 µM (OVCAR-8): < 20%
- inhibition of growth at 10 µM (IGROV-1): 41.7%
- inhibition of growth at 10 µM (UACC-257): < 20%
- inhibition of growth at 10 µM (SK-MEL-28): < 20%
- inhibition of growth at 10 µM (SK-MEL-2): < 20%
- inhibition of growth at 10 µM (MDA-MB-435): < 20%
- inhibition of growth at 10 µM (M14): < 20%
- inhibition of growth at 10 µM (LOX IMVI): < 20%
- inhibition of growth at 10 µM (SF-295): < 20%
- inhibition of growth at 10 µM (SF-539): < 20%
- inhibition of growth at 10 µM (SF-268): < 20%
- inhibition of growth at 10 µM (HT-29): < 20%

Reference: ChEMBL document CHEMBL2424551, “Synthesis, in vitro evaluation and molecular modelling of naphthalimide analogue as anticancer agents” (2013)
